# Screening data (PubChem)
# S100A4 inh HTS = inhibitors of S100A4-myosin IIA peptide binding, primary screen, biochemical, fluorescence polarization, TAMRA-MyoIIA peptide. AID 652163, 2013. inhibition, % at 10.7 µM. 360,000 compounds, 0.14% hits. Protein S100-A4 (Homo sapiens), P26447;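 active = mean inhibition of at least 70% across replicates, with every replicate also reaching that level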
# Target sequence (P26447 whole entry, looked up): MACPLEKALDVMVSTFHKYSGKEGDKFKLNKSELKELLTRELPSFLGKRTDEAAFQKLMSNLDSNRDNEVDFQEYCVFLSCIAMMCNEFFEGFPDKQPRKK
#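 Compound dosing: one dose per compound; test system: human S100A4 monomer with TAMRA-labelled myosin IIA peptide; probe or stimulus: TAMRA-labelled myosin IIA heavy-chain peptide probe, 5 nM; medium: HEPES buffer with Ca2+, pH 7.2; schedule: 5 min incubation before reading; benchmarks: neutral control DMSO, positive control TFP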
# ERAP1 inh = human ERAP1 aminopeptidase inhibitors, primary screen, biochemical, single point, plate reader. Endoplasmic reticulum aminopeptidase 1 (Homo sapiens), Q9NZ08. recombinant ERAP1, Leu-AMC fluorescence, 60 min. inhibition, % at 10.7 µM. 340,000 compounds, 0.15% hits;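 active = mean replicate inhibition of at least 30%, or all replicates individually reaching that 30% level; inactive = mean below 30% and not every replicate reaching it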
# SIRT5 inh = SIRT5 desuccinylase inhibitors, primary screen, biochemical, fluorescence imaging, single point, set 5; NAD-dependent protein deacylase sirtuin-5, mitochondrial (Homo sapiens), Q9NXA8; Purified SirT5, succinyl-peptide AMC, trypsin-coupled fluorescence; inhibition, % at 15 µM; 330,000 compounds, 1.1% hits; in the data active = inhibition above about 15%
# Target sequence (Q9NXA8 whole entry, looked up): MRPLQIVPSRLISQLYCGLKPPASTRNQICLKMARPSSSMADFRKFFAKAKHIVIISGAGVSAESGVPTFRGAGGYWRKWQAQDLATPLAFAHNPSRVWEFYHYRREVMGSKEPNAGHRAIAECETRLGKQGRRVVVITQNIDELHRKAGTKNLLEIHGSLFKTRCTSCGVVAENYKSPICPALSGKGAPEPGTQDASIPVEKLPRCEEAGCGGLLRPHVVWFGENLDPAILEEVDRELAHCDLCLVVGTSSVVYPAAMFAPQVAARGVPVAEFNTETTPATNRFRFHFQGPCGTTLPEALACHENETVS
# F508del corr = F508del CFTR correction, initial screen, CFBE line, single point. activity (quench increase), % at 7.58 µM. 350,000 compounds, 0.36% hits. AID 720511, 2013. CFBE cells, YFP halide quenching; stimulated with forskolin plus potentiator P3; % fluorescence drop versus neutral controls;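 active = mean added fluorescence quench of at least 8% versus neutral control, with both replicates also reaching 8%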;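 also: cells transiently co-express mutant CFTR-F508del with the halide-sensitive YFP; corrector assay measuring rescue of mutant channel to the surface after 24 h compound exposure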
# Ecoli rRNA inh = reduced GFP signal of wild-type E. coli, primary screen, bacterial rRNA inhibitor project, GFP/RFP fluorescence, OD600, single point. 350,000 compounds, 1.6% hits. GFP signal change (wild-type ribosome), % (no concentration beside the values). E. coli WT GFP vs humanized-ribosome RFP mutants, 24 h; active compounds read low; DMSO median 0, no signal -100;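 active = significant combined selectivity score with lowered wild-type GFP, culture density cut under 30%, mutant RFP and density less affected; inactive = any of these conditions unmet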
# A number is an active result; i = inactive; nt = not tested or not shown; ! = a repeat was not active. Compounds with a hit are over-represented: about 3.1% of the library has one in this group of screens.
SMILES,S100A4 inh HTS,ERAP1 inh,SIRT5 inh,F508del corr,Ecoli rRNA inh
COc1cc(C)ccc1OCCOCCOc1cccc2ccc(C)nc12,i,i,i,i,-32
CCn1cnc2c1c(=O)n(CC(=O)NCC(F)(F)F)c(=O)n2Cc1ccccc1,i,58,i,i,i
CCC(=O)N[C@@H]1CC[C@H](CCn2cc(CN(C)C)nn2)O[C@H]1CO,i,i,i,i,i
O=C(C[C@H]1CC[C@@H](NC(=O)Nc2ccccc2F)[C@H](CO)O1)NCc1ccc(F)cc1,i,i,i,i,i
Cc1cccc(NC(=O)CN2C(=O)N/C(=C/c3ccc(-c4cccc(C(=O)O)c4C)o3)C2=O)c1,i,i,i,i,i
CC(C)NC(=O)C1C(c2ccc(C(F)(F)F)cc2)=Nc2ccccc2N1C(=O)c1ccccc1 (stereo unspecified),i,i,nt,i,i
COCCN(C(=O)c1ccccc1F)c1nc(-c2ccc(OC)cc2)cs1,i,i,i,i,i
CN1c2ccc(-c3ccc(F)cc3)cc2[C@H]2[C@H](CCN2C(=O)C2CCOCC2)[C@@H]1CO,i,i,i,i,i
C[C@H](CO)N1C[C@H](C)[C@@H](CN(C)S(=O)(=O)c2cccc(F)c2)Oc2ncc(C#CC3CCCCC3)cc2C1=O,i,i,30,i,nt
Cc1cc2c(cc(C(=O)OC(C)C(=O)NCc3ccccc3)n2C)o1 (stereo unspecified),i,i,i,i,i
CCCC/C(O)=C1\C(=O)CCCC1=NCCc1c(C)[nH]c2ccc(OC)cc12,i,i,i,i,-18
C[C@H](CO)N1C[C@H](C)[C@@H](CN(C)Cc2cccc(F)c2)Oc2ncc(C3=CCCC3)cc2C1=O,i,i,i,i,i
COc1cc2c(c(OC)c1OC)C(=O)C(=Cc1ccccc1)O2,i,i,nt,i,-28.6
Cc1cccc(NC(=O)/C(C#N)=C/c2ccc(F)cc2)n1,i,i,i,i,i
Cc1noc(C)c1NC(=O)Nc1cccc2c1O[C@@H](CN(C)C(=O)Nc1ccc3c(c1)OCO3)[C@@H](C)CN([C@H](C)CO)C2=O,i,i,i,i,-28!
CCCCC[C@@H](C)N1C[C@@H](COCc2ccccc2)Oc2cc(N3CCC[C@H]3CO)ccc2S1(=O)=O,i,i,i,i,i
COc1cc2c(cc1NC(=O)C(C)Sc1cccc[n+]1[O-])oc1ccccc12 (stereo unspecified),i,i,i,nt,-32.7
CC(=O)Nc1cccc(NC(=O)c2ccc3[nH]c(C)c(C)c3c2)c1,i,i,i,i,i
COc1ccc(Cl)cc1NC(=O)c1cccc(NC(=O)CCC(=O)O)c1,i,i,18.7,nt,i
O=C(C[C@@H]1C[C@H]2c3cc(NC(=O)Nc4ccc(C(F)(F)F)cc4)ccc3O[C@H]2[C@@H](CO)O1)NCCc1ccccc1,i,i,i,i,i
CC(C)c1ccc(NC(=O)C[C@H]2CC[C@H]3[C@@H](COc4ccc(NC(=O)c5ccno5)cc4C(=O)N3C)O2)cc1,i,i,i,nt,i
COc1ccc(OCC(=O)N2CCC(Cc3ccccc3)CC2)cc1,i,i,i,i,i
O=C(CN1C(=O)NC(c2ccccc2)(c2ccccc2)C1=O)NCc1cccs1,i,i,i,i,-35.6
CCN(CC)c1ccc(C=C2SC(=S)NC2=O)cc1,i,i,i,i,i
C[C@H](NC(=O)C[C@H]1C=C[C@@H](NC(=O)CN2CCOCC2)[C@@H](CO)O1)c1ccccc1,i,i,i,i,i
SMILES,S100A4 inh HTS,ERAP1 inh,SIRT5 inh,F508del corr,Ecoli rRNA inh
CC(NC1CCCCC1)C(=O)NN=C(c1ccccc1)c1ccccc1 (stereo unspecified),i,i,nt,i,-25
C[C@@H]1CN([C@H](C)CO)C(=O)c2cc(NC(=O)Nc3cccc4ccccc34)ccc2O[C@@H]1CN(C)Cc1ccccc1,i,i,i,i,i
Cc1cc2c(cc(C(=O)OC(C)C(=O)NCc3ccc(F)cc3)n2C)o1 (stereo unspecified),i,i,i,29,i
CC(/C=C1\SC(=S)N(C(C(=O)O)c2ccccc2)C1=O)=C\c1ccccc1 (stereo unspecified),i,30,i,i,-27
Cc1cc(/C=C2\SC(=S)NC2=O)c(C)n1-c1ccc(O)cc1,i,i,i,i,-24
O=Nc1ccc(O)c2ncccc12,i,nt,i,16,i
O/N=C(/c1ccccc1)c1cc2cc(Br)cc(Br)c2o1,i,i,i,i,-23
COc1cccc(C(=O)OCCCN(C)C)c1,i,i,15,nt,i
C[C@@H]1CN([C@@H](C)CO)C(=O)c2cc(NC(=O)Cc3ccccc3)ccc2O[C@@H](C)CCCCO[C@H]1CN(C)S(=O)(=O)c1cccs1,nt,nt,nt,i,i
COc1ccc(NC(=O)c2cc(S(=O)(=O)N3CCCCC3)ccc2C)cc1S(=O)(=O)N1CCOCC1,i,i,i,i,i
O=C(Nc1ccccc1C(=O)O)c1cc(S(=O)(=O)N2CCCCCC2)ccc1Cl,i,i,i,i,-43.5
Cc1noc(C)c1S(=O)(=O)N(C)C[C@@H]1OCCCC[C@@H](C)Oc2ccc(NS(C)(=O)=O)cc2C(=O)N([C@H](C)CO)C[C@@H]1C,i,i,i,i,i
Cc1ccc(SCC(=O)Nc2ccccc2N2CCOCC2)cc1,i,i,i,i,-27.7
O=C(C1CCCC1)N1C[C@@H]2[C@H](c3ccccc31)[C@@H](CO)N2C(=O)c1ccccc1F,115,i,i,i,i
COc1ccc(NC(=O)Cn2c(C)cc(=O)c3ccccc32)cc1,i,i,i,i,i
COc1ccc2[nH]c(C(=O)N/N=C/c3ccc(OC)c(O)c3)cc2c1,i,i,i,11,i
CCOC(=O)c1cc(-c2ccc3c(c2)OCCO3)n[nH]1,i,i,i,i,-32
COc1ccc(N/C(=N/c2nc(C)cc(C)n2)NC(=O)c2ccccc2)cc1,i,i,i,i,-19.8
O=C(N/N=C/c1c[nH]c2ccccc12)C1CC1c1ccccc1 (stereo unspecified),i,i,i,i,-28
C[C@H]1CN([C@@H](C)CO)C(=O)c2cccc(NC(=O)c3ccncc3)c2O[C@@H]1CN(C)C(=O)Nc1ccc(F)cc1,i,i,i,i,i
